Active and inactive are the calls of the source. The calls are words filed in the database; no cut-off is given here.
What was measured:
Mus musculus [1] = assay: Inhibition of p-benzoquinone-induced writhing in Swiss albino mouse at 100 mg/kg, po relative to control; type: functional
Summary of the method: (§1)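 Mice, n = 6 per group, dosed orally with a suspension in 0.5% sodium CMC. 60 min later, 0.1 ml/10 g of 2.5% […] p-benzoquinone in distilled water given ip. Abdominal writhes counted per animal for 15 min, starting 5 min after injection. Expressed as % change in mean writhing count versus vehicle controls.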

Mus musculus [2] = assay: Analgesic activity against p-benzoquinone-induced abdominal constriction in Swiss albino mouse assessed as number of writhings at 100 mg/kg, po; type: functional, Abdomen
Summary of the method: (§2)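 Test samples given orally in 0.5% CMC; vehicle to controls. 60 min later, 2.5% (v/v) p-benzoquinone in distilled water, 0.1 ml/10 g, given i.p. Mice housed singly; writhes counted for 15 min starting 5 min after injection. Activity is % change from vehicle controls. n = 6; mean ± SEM.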

Mus musculus [3] = assay: Inhibition of carrageenan-induced paw edema in Swiss albino mouse at 100 mg/kg, po after 90 mins relative to control; type: functional; conditions: 1.5 h
Summary of the method: (§3)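 Oral dosing in 0.5% CMC; vehicle to controls. Then carrageenan (0.5 mg/25 ll, freshly suspended in 154 mM saline) injected into the right hind paw subplantar tissue; saline into the left paw. Right-left footpad thickness difference measured by dial gauge calliper every 90 min over 6 h. Inhibition % is relative to vehicle control. n = 6; mean ± SEM.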

Mus musculus [4] = assay: Antiinflammatory activity against carrageenan-induced paw edema in Swiss albino mouse assessed as swelling thickness at 100 mg/kg, po after 90 mins; type: functional; summary of the method: as §3
Mus musculus [5] = assay: Acute toxicity in Swiss albino mouse assessed as lethal effect at 25 mg/kg/day, po after 72 hrs; type: organism-based; set-up: route oral; conditions: in vivo
Summary of the method: (§4)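 Oral single dose suspended in 0.5% carboxymethylcellulose, given after a 24 h fast; food and water returned 1 h after dosing. Vehicle-only controls. Mice observed at 1 h, then once daily for 72 h, for toxic signs and mortality.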

Mus musculus [6] = assay: Antiinflammatory activity against carrageenan-induced paw edema in Swiss albino mouse assessed as swelling thickness at 100 mg/kg, po after 270 mins; type: functional; summary of the method: as §3
Mus musculus [7] = assay: Gastric-ulcerogenic effect in Swiss albino mouse assessed as lesions at 100 mg/kg, po; type: functional, organism-based; set-up: dose 100 mg/kg
Summary of the method: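 Mice killed under deep ether anesthesia 3 h after the writhing test; the oral dose in 0.5% CMC was the one used in that test. Stomachs removed, opened along the great curvature and examined under a dissecting microscope for lesions or bleeding. Reported as ratio of ulceration; n = 6.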

Mus musculus [8] = assay: Acute toxicity in Swiss albino mouse assessed as lethal effect at 100 mg/kg/day, po after 72 hrs; type: organism-based; set-up: route oral; conditions: in vivo; summary of the method: as §4
Mus musculus [9] = assay: Antiinflammatory activity against carrageenan-induced paw edema in Swiss albino mouse assessed as swelling thickness at 100 mg/kg, po after 360 mins; type: functional; summary of the method: as §3
Mus musculus [10] = assay: Acute toxicity in Swiss albino mouse assessed as lethal effect at 50 mg/kg/day, po after 72 hrs; type: organism-based; set-up: route oral; conditions: in vivo; summary of the method: as §4
Mus musculus [11] = assay: Inhibition of carrageenan-induced paw edema in Swiss albino mouse at 100 mg/kg, po after 270 mins relative to control; type: functional; conditions: 4.5 h; summary of the method: as §3
Mus musculus [12] = assay: Acute toxicity in Swiss albino mouse assessed as lethal effect at 200 mg/kg/day, po after 72 hrs; type: organism-based; set-up: route oral; conditions: in vivo; summary of the method: as §4
Mus musculus [13] = assay: Inhibition of carrageenan-induced paw edema in Swiss albino mouse at 100 mg/kg, po after 180 mins relative to control; type: functional; conditions: 3 h; summary of the method: as §3
Mus musculus [14] = assay: Antiinflammatory activity against carrageenan-induced paw edema in Swiss albino mouse assessed as swelling thickness at 100 mg/kg, po after 180 mins; type: functional; summary of the method: as §3
Mus musculus [15] = assay: Analgesic activity against p-benzoquinone-induced abdominal constriction in Swiss albino mouse assessed as number of writhings at 200 mg/kg, po; type: functional, Abdomen; summary of the method: as §2
Mus musculus [16] = assay: Inhibition of p-benzoquinone-induced writhing in Swiss albino mouse at 200 mg/kg, po relative to control; type: functional; summary of the method: as §1
Mus musculus [17] = assay: Inhibition of carrageenan-induced paw edema in Swiss albino mouse at 100 mg/kg, po after 360 mins relative to control; type: functional; conditions: 6 h; summary of the method: as §3

Compound	inhibition in vivo at 100 mg/kg (Mus musculus [1])	Activity (Mus musculus [2])	inhibition in vivo at 100 mg/kg (Mus musculus [3])	Activity (Mus musculus [4])	Activity (Mus musculus [5])	Activity (Mus musculus [6])	Activity (Mus musculus [7])	Activity (Mus musculus [8])	Activity (Mus musculus [9])	Activity (Mus musculus [10])	inhibition in vivo at 100 mg/kg (Mus musculus [11])	Activity (Mus musculus [12])	inhibition in vivo at 100 mg/kg (Mus musculus [13])	Activity (Mus musculus [14])	Activity (Mus musculus [15])	inhibition in vivo at 200 mg/kg (Mus musculus [16])	inhibition in vivo at 100 mg/kg (Mus musculus [17])
CS(=O)(=O)c1nc(-c2ccccc2)n[nH]1	20.9%	37.4	1.3%	44.2 10^-2mm	Non-toxic	47.5 10^-2mm	Active	Non-toxic	56.7 10^-2mm	Non-toxic	19.2%	Non-toxic	12.2%	45.2 10^-2mm	–	–	–
CCSc1nc(-c2ccc(Br)cc2)n[nH]1	–	49.2	–	59.6 10^-2mm	Non-toxic	78.2 10^-2mm	–	Non-toxic	88.3 10^-2mm	Non-toxic	–	Non-toxic	–	69.2 10^-2mm	–	–	–
CC(=O)Oc1ccccc1C(=O)O [ASPIRIN]	55.2%	21.2	–	–	–	–	–	–	–	–	–	–	–	–	23.8	53.6%	–
CSc1nc(-c2cccc(Br)c2)n[nH]1	1.1%	46.8	–	47.5 10^-2mm	Non-toxic	67.7 10^-2mm	Active	Non-toxic	79.5 10^-2mm	Non-toxic	–	Non-toxic	–	57.3 10^-2mm	–	–	–
CS(=O)(=O)c1nc(-c2cccc(Br)c2)n[nH]1	–	48.2	–	48.2 10^-2mm	Non-toxic	65.8 10^-2mm	Active	Non-toxic	80.5 10^-2mm	Non-toxic	–	Non-toxic	–	55.9 10^-2mm	–	–	–
CCS(=O)(=O)c1nc(-c2cccc(Br)c2)n[nH]1	4.4%	45.2	–	68.8 10^-2mm	Non-toxic	85.6 10^-2mm	–	Non-toxic	91.7 10^-2mm	Non-toxic	–	Non-toxic	–	74.9 10^-2mm	–	–	–
CSc1n[nH]c(-c2ccc(Cl)cc2)n1	–	–	–	–	Non-toxic	–	–	Non-toxic	–	Non-toxic	–	Non-toxic	–	–	–	–	–
CSc1nc(-c2ccc(Br)cc2)n[nH]1	–	58.9	–	46.9 10^-2mm	Non-toxic	63.3 10^-2mm	–	Non-toxic	70.9 10^-2mm	Non-toxic	–	Non-toxic	–	54.1 10^-2mm	–	–	–
CSc1nc(-c2ccccc2Cl)n[nH]1	11.6%	41.8	4.7%	42.7 10^-2mm	Non-toxic	52.8 10^-2mm	Active	Non-toxic	57 10^-2mm	Non-toxic	10.2%	Non-toxic	5.2%	48.8 10^-2mm	–	–	17.2%
CCSc1nc(-c2cccc(Br)c2)n[nH]1	–	51.5	–	48.5 10^-2mm	Non-toxic	55.3 10^-2mm	Active	Non-toxic	58.3 10^-2mm	Non-toxic	–	Non-toxic	–	52.3 10^-2mm	–	–	–
CS(=O)(=O)c1nc(-c2ccc(Br)cc2)n[nH]1	–	49.4	–	51.2 10^-2mm	Non-toxic	59.5 10^-2mm	–	Non-toxic	64 10^-2mm	Non-toxic	–	Non-toxic	–	55.2 10^-2mm	–	–	–
CSc1nc(-c2ccccc2)n[nH]1	15%	40.2	14.9%	38.1 10^-2mm	Non-toxic	47.6 10^-2mm	–	Non-toxic	54.4 10^-2mm	Non-toxic	19%	Non-toxic	13.6%	44.5 10^-2mm	–	–	20.9%
CCSc1nc(-c2ccccc2)n[nH]1	2.5%	46.1	–	46 10^-2mm	Non-toxic	51.2 10^-2mm	Active	Non-toxic	54.7 10^-2mm	Non-toxic	–	Non-toxic	–	48.3 10^-2mm	–	–	–

Source: ChEMBL document CHEMBL1142894, “Preparation of 5-aryl-3-alkylthio-l,2,4-triazoles and corresponding sulfones with antiinflammatory-analgesic activity” (Bioorg Med Chem, 2007)
